{"source": "ChEMBL document CHEMBL1125474", "about": "“Comparative molecular field analysis of anticoccidial triazines” (J Med Chem, 1992)"}
{"tested_on": "Eimeria tenella", "assay": "Minimum effective concentration for anti-coccidial activity against […] coccidian parasite Eimeria tenella in chicks expressed as mmol/kg of feed", "type": "functional", "outline": "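Chicks kept on feed containing test drug, then challenged with *Eimeria tenella* oocysts. Activity is scored as the degree of lesion control in the ceca of treated, challenged birds. The lowest feed concentration that controls lesions is taken as the MEC. Values are usually reproducible within one 2-fold dilution (±0.3 in log(1/MEC)).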"}
{"smiles": "O=c1cnn(-c2ccc(S(=O)(=O)N3CCOCC3)c(Cl)c2)c(=O)[nH]1", "Log 1/MEC": 1.09}
{"smiles": "Cc1cc(-n2ncc(=O)[nH]c2=O)cc(Cl)c1S(=O)(=O)N(C)C", "Log 1/MEC": 0.76}
{"smiles": "O=c1cnn(-c2ccc(S(=O)(=O)N3CCCCC3)c(Cl)c2)c(=O)[nH]1", "Log 1/MEC": 0.17}
{"smiles": "Cc1cc(-n2ncc(=O)[nH]c2=O)cc(C)c1S(=O)(=O)N1CCOCC1", "Log 1/MEC": 1.39}
{"smiles": "O=c1cnn(-c2cc(Cl)c(S(=O)(=O)N3CCOCC3)c(Cl)c2)c(=O)[nH]1", "Log 1/MEC": 1.13}
{"smiles": "O=c1cnn(-c2cccc(Cl)c2)c(=O)[nH]1", "Log 1/MEC": 0.25}
{"smiles": "O=c1cnn(-c2ccc(S(=O)(=O)N3CCC(O)CC3)c(Cl)c2)c(=O)[nH]1", "Log 1/MEC": -0.11}
{"smiles": "Cc1cc(C)cc(-n2ncc(=O)[nH]c2=O)c1", "Log 1/MEC": 0.86}
{"smiles": "Cc1cc(Cl)cc(-n2ncc(=O)[nH]c2=O)c1", "Log 1/MEC": 1.2}
{"smiles": "O=c1cnn(-c2ccc(S(=O)(=O)c3ccc(Cl)cc3)cc2)c(=O)[nH]1", "Log 1/MEC": 1.96}
{"smiles": "Cc1cc(-n2ncc(=O)[nH]c2=O)cc(Cl)c1Sc1ccc(Cl)cc1", "Log 1/MEC": 3.28}
{"smiles": "CCc1cc(-n2ncc(=O)[nH]c2=O)cc(C)c1Sc1ccc(Cl)cc1", "Log 1/MEC": 0.79}
{"smiles": "COc1c(Cl)cc(-n2ncc(=O)[nH]c2=O)cc1Cl", "Log 1/MEC": 0.06}
{"smiles": "O=c1cnn(-c2cc(Cl)c(S(=O)(=O)c3ccc(Cl)cc3)c(Cl)c2)c(=O)[nH]1", "Log 1/MEC": 2.94}
{"smiles": "Cc1cc(-n2ncc(=O)[nH]c2=O)cc(Cl)c1S(=O)(=O)N1CCSCC1", "Log 1/MEC": 0.53}
{"smiles": "O=c1cnn(-c2cc(Cl)cc(Cl)c2)c(=O)[nH]1", "Log 1/MEC": 1.81}
{"smiles": "O=c1cnn(-c2ccccc2)c(=O)[nH]1", "Log 1/MEC": -0.42}
{"smiles": "O=c1cnn(-c2ccc(Sc3ccc(Cl)cc3)c(Cl)c2)c(=O)[nH]1", "Log 1/MEC": 2.26}
{"smiles": "O=c1cnn(-c2ccc(S(=O)(=O)c3ccc(Cl)cc3)c(Cl)c2)c(=O)[nH]1", "Log 1/MEC": 2.3}
{"smiles": "CS(=O)(=O)c1c(Cl)cc(-n2ncc(=O)[nH]c2=O)cc1Cl", "Log 1/MEC": 0.13}
{"smiles": "O=c1cnn(-c2cc(Cl)c(Sc3ccc(Cl)cc3)c(Cl)c2)c(=O)[nH]1", "Log 1/MEC": 3.3}
{"smiles": "O=c1cnn(-c2ccc(S(=O)(=O)c3ccc(Br)cc3)cc2)c(=O)[nH]1", "Log 1/MEC": 1.71}
{"smiles": "Cc1cc(-n2ncc(=O)[nH]c2=O)cc(C)c1S(=O)(=O)c1ccc(Cl)cc1", "Log 1/MEC": 2.59}
{"smiles": "Cc1cc(-n2ncc(=O)[nH]c2=O)cc(C)c1[S+]([O-])c1ccc(Cl)cc1", "note": "(stereo not drawn)", "Log 1/MEC": 2.58}
{"smiles": "Cc1cc(-n2ncc(=O)[nH]c2=O)cc(Cl)c1S(=O)(=O)c1ccc(Cl)cc1", "Log 1/MEC": 1.71}
{"smiles": "O=c1cnn(-c2ccc(S(=O)(=O)c3ccccc3)cc2)c(=O)[nH]1", "Log 1/MEC": 1.04}
{"smiles": "O=C(c1ccc(Cl)cc1)c1c(Cl)cc(-n2ncc(=O)[nH]c2=O)cc1Cl", "Log 1/MEC": 2.9}
{"smiles": "CS(=O)(=O)c1ccc(-n2ncc(=O)[nH]c2=O)cc1", "Log 1/MEC": -0.27}
{"smiles": "O=c1cnn(-c2ccc([N+](=O)[O-])cc2)c(=O)[nH]1", "Log 1/MEC": -0.03}
{"smiles": "O=c1cnn(-c2ccc(Oc3ccccc3)cc2)c(=O)[nH]1", "Log 1/MEC": -0.25}
{"smiles": "O=c1cnn(-c2ccc(Oc3ccc(I)cc3)c(Cl)c2)c(=O)[nH]1", "Log 1/MEC": 1.77}
{"smiles": "CSc1ccc(Oc2ccc(-n3ncc(=O)[nH]c3=O)cc2C)cc1", "Log 1/MEC": 2.23}
{"smiles": "Cc1cc(-n2ncc(=O)[nH]c2=O)ccc1Oc1ccc(Br)cc1", "Log 1/MEC": 1.7}
{"smiles": "CSc1ccc(Oc2ccc(-n3ncc(=O)[nH]c3=O)cc2Cl)cc1", "Log 1/MEC": 1.98}
{"smiles": "CC(=O)c1ccc(Sc2c(C)cc(-n3ncc(=O)[nH]c3=O)cc2Cl)cc1", "Log 1/MEC": 3.19}
{"smiles": "O=c1cnn(-c2ccc(Cl)c(Cl)c2)c(=O)[nH]1", "Log 1/MEC": 0.63}
{"smiles": "CC(C)(C)c1ccc(Sc2ccc(-n3ncc(=O)[nH]c3=O)cc2Cl)cc1", "Log 1/MEC": 0.51}
{"smiles": "O=c1cnn(-c2ccc(Oc3ccc4cc(Br)ccc4c3)c(Cl)c2)c(=O)[nH]1", "Log 1/MEC": 1.77}
{"smiles": "O=c1cnn(-c2ccc(Sc3ccc4ccccc4c3)c(Cl)c2)c(=O)[nH]1", "Log 1/MEC": 0.48}
{"smiles": "CSc1ccc(Oc2c(C)cc(-n3ncc(=O)[nH]c3=O)cc2C)cc1", "Log 1/MEC": 2.25}
{"smiles": "COc1cc(-n2ncc(=O)[nH]c2=O)cc(OC)c1OC", "Log 1/MEC": -0.55}
{"smiles": "CC(=O)c1ccc(Oc2c(C)cc(-n3ncc(=O)[nH]c3=O)cc2Cl)cc1", "Log 1/MEC": 2.27}
{"smiles": "Cc1cc(-n2ncc(=O)[nH]c2=O)ccc1Oc1ccc(Cl)cc1Cl", "Log 1/MEC": 1.69}
{"smiles": "Cc1cc(-n2ncc(=O)[nH]c2=O)ccc1Oc1ccc(Cl)cc1", "Log 1/MEC": 0.74}
{"smiles": "O=c1cnn(-c2cccc(C(F)(F)F)c2)c(=O)[nH]1", "Log 1/MEC": 0.93}
{"smiles": "Cc1cc(-n2ncc(=O)[nH]c2=O)cc(Cl)c1Oc1ccc(Cl)cc1", "Log 1/MEC": 1.98}
{"smiles": "CSc1ccc(Oc2c(C)cc(-n3ncc(=O)[nH]c3=O)cc2C)cc1C", "Log 1/MEC": 2.27}
{"smiles": "Cc1cc(-n2ncc(=O)[nH]c2=O)ccc1Oc1ccc(S(C)(=O)=O)cc1", "Log 1/MEC": 1.97}
{"smiles": "Cc1cc(-n2ncc(=O)[nH]c2=O)cc(Cl)c1Oc1ccc(C(C)O)cc1", "note": "(stereo not drawn)", "Log 1/MEC": 2.27}
{"smiles": "CCN(C)S(=O)(=O)c1ccc(Oc2c(C)cc(-n3ncc(=O)[nH]c3=O)cc2Cl)c(Cl)c1", "Log 1/MEC": 2.11}
{"smiles": "Cc1cc(-n2ncc(=O)[nH]c2=O)cc(Cl)c1Oc1ccc(S(=O)(=O)NC2CC2)cc1Cl", "Log 1/MEC": 1.51}
{"smiles": "O=c1cnn(-c2cc(Cl)c(Cc3ccc(Cl)cc3)c(Cl)c2)c(=O)[nH]1", "Log 1/MEC": 3.18}
{"smiles": "O=c1cnn(-c2ccc(Oc3ccc(Cl)cc3Cl)c(Cl)c2)c(=O)[nH]1", "Log 1/MEC": 1.71}
{"smiles": "O=c1cnn(-c2ccc(F)c(C(F)(F)F)c2)c(=O)[nH]1", "Log 1/MEC": 1.26}
{"smiles": "N#Cc1cccc(-n2ncc(=O)[nH]c2=O)c1", "Log 1/MEC": 0.85}
{"smiles": "O=c1cnn(-c2ccc(Cc3ccc(Cl)cc3)c(Cl)c2)c(=O)[nH]1", "Log 1/MEC": 1.64}
{"smiles": "COc1cc(OC)cc(-n2ncc(=O)[nH]c2=O)c1", "Log 1/MEC": -0.3}
{"smiles": "O=c1cnn(-c2ccc(Br)c(C(F)(F)F)c2)c(=O)[nH]1", "Log 1/MEC": 1.35}
{"smiles": "O=c1cnn(-c2ccc(C(O)c3ccc(Cl)cc3)c(Cl)c2)c(=O)[nH]1", "note": "(stereo not drawn)", "Log 1/MEC": 2.26}
{"smiles": "Cc1cc(-n2ncc(=O)[nH]c2=O)cc(C)c1C(=O)c1ccc(Cl)cc1", "Log 1/MEC": 1.38}
{"smiles": "Cc1cc(-n2ncc(=O)[nH]c2=O)ccc1C(O)c1ccccc1", "note": "(stereo not drawn)", "Log 1/MEC": 1.01}
{"smiles": "C[C@@](C#N)(c1ccc(Cl)cc1)c1c(Cl)cc(-n2ncc(=O)[nH]c2=O)cc1Cl", "Log 1/MEC": 2.62}
{"smiles": "N#C[C@H](c1ccc(Cl)cc1)c1c(Cl)cc(-n2ncc(=O)[nH]c2=O)cc1Cl", "Log 1/MEC": 3.61}
{"smiles": "O=c1cnn(-c2ccc(Cl)c(C(F)(F)F)c2)c(=O)[nH]1", "Log 1/MEC": 1.56}
{"smiles": "O=C1c2ccccc2CSc2cc(-n3ncc(=O)[nH]c3=O)ccc21", "Log 1/MEC": 1.04}
{"smiles": "O=c1cnn(-c2cc(I)cc(I)c2)c(=O)[nH]1", "Log 1/MEC": 1.17}
{"smiles": "N#CC(c1ccc(Cl)cc1)c1c(Cl)cc(-n2ncc(=O)[nH]c2=O)cc1Cl", "note": "(stereo not drawn) [DICLAZURIL]", "Log 1/MEC": 3.61}
{"smiles": "Cc1cc(-n2ncc(=O)[nH]c2=O)cc(C)c1Sc1ccc(Cl)cc1", "note": "[TIAZURIL]", "Log 1/MEC": 2.86}
